Converted amounts (≈) assume the structure as drawn. The source made the active and inactive calls. No cut-off for these calls is given here.
Tests used:
Aphis gossypii [1] = test: Pesticidal activity against Aphis gossypii (cotton aphid) third-instar nymphae grown on tender Hibiscus syriacus leaves assessed as pest mortality at 2 mg/L measured 24 hr post compound exposure; type: functional; conditions: in Hibiscus syriacus
In short: (§1)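 Leaf-dip bioassay: over 30 healthy apterous third-instar nymphs on tender Hibiscus syriacus leaves dipped 5 s in compound diluted in distilled water with 0.05% Triton X-100, excess fluid removed. Held in illumination box at 25 ± 1 °C; mortality scored after 24 h. Tests in triplicate.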

Tetranychus cinnabarinus [2] = test: Pesticidal activity against Tetranychus cinnabarinus (carmine spider mite) third- instar larvae grown on Phaseolus vulgaris leaves assessed as conversion of corpus colour to black at 25 to 400 mg/L measured 48 hr post compound exposure; type: functional, organism-based
In short: (§2)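 Mite larvae (>20 third-instar on Phaseolus vulgaris leaves) leaf-dipped 5 s in compound at 400, 200, 100, 50 or 25 mg L⁻¹ in water with 0.05% Triton X-100, kept at 25 ± 1 °C. Movement of larvae observed at 1 h; corpse colour change to black observed at 48 h after treatment.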

Tetranychus cinnabarinus [3] = test: Pesticidal activity against Tetranychus cinnabarinus (carmine spider mite) third- instar larvae grown on Phaseolus vulgaris leaves assessed as reduction in larval movement at 25 to 400 mg/L measured 1 hr post compound exposure; type: functional, organism-based; in short: as §2
Tetranychus cinnabarinus [4] = test: Pesticidal activity against Tetranychus cinnabarinus (carmine spider mite) third- instar larvae grown on Phaseolus vulgaris leaves assessed as pest mortality measured 48 hr post compound exposure; type: functional
In short: (§3)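 More than 20 third-instar mite larvae on Phaseolus vulgaris leaves dipped 5 s in compound solutions (water with 0.05% Triton X-100), excess liquor removed. Larvae held at 25 ± 1 °C in illumination box; mortality read at 48 h. Primary screen at 600 mg L⁻¹, follow-up at 400, 200, 100, 50 and 25 mg L⁻¹ with LC50 calculated. Triplicate tests.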

Tetranychus cinnabarinus [5] = test: Pesticidal activity against Tetranychus cinnabarinus (carmine spider mite) third- instar larvae grown on Phaseolus vulgaris leaves assessed as pest mortality at 25 mg/L measured 48 hr post compound exposure; type: functional; in short: as §3
Tetranychus cinnabarinus [6] = test: Pesticidal activity against Tetranychus cinnabarinus (carmine spider mite) third- instar larvae grown on Phaseolus vulgaris leaves assessed as pest mortality at 100 mg/L measured 48 hr post compound exposure; type: functional; in short: as §3
Tetranychus cinnabarinus [7] = test: Pesticidal activity against Tetranychus cinnabarinus (carmine spider mite) third- instar larvae grown on Phaseolus vulgaris leaves assessed as pest mortality at 400 mg/L measured 48 hr post compound exposure; type: functional; in short: as §3
Tetranychus cinnabarinus [8] = test: Pesticidal activity against Tetranychus cinnabarinus (carmine spider mite) third- instar larvae grown on Phaseolus vulgaris leaves assessed as pest mortality at 50 mg/L measured 48 hr post compound exposure; type: functional; in short: as §3
Tetranychus cinnabarinus [9] = test: Pesticidal activity against Tetranychus cinnabarinus (carmine spider mite) third- instar larvae grown on Phaseolus vulgaris leaves assessed as pest mortality at 200 mg/L measured 48 hr post compound exposure; type: functional; in short: as §3
Plutella xylostella [10] = test: Pesticidal activity against Plutella xylostella (diamondback moth) second-instar larvae grown on cruciferous vegetables leaves leaves as pest mortality at 600 mg/L measured 48 hr post compound exposure; type: functional
In short: (§4)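 Over 20 second-instar larvae on cruciferous vegetable leaves dipped 5 s in compound diluted in distilled water containing 0.05% Triton X-100, excess liquid removed. Kept in illumination box at 25 ± 1 °C; mortality recorded 48 h after treatment. Each test in triplicate.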

Tetranychus cinnabarinus [11] = test: Pesticidal activity against Tetranychus cinnabarinus (carmine spider mite) third- instar larvae grown on Phaseolus vulgaris leaves assessed as pest mortality at 600 mg/L measured 48 hr post compound exposure; type: functional; in short: as §3
Aphis gossypii [12] = test: Pesticidal activity against Aphis gossypii (cotton aphid) third-instar nymphae grown on tender Hibiscus syriacus leaves assessed as pest mortality at 600 mg/L measured 24 hr post compound exposure; type: functional; conditions: in Hibiscus syriacus; in short: as §1
Aphis gossypii [13] = test: Pesticidal activity against Aphis gossypii (cotton aphid) third-instar nymphae grown on tender Hibiscus syriacus leaves assessed as pest mortality at 200 mg/L measured 24 hr post compound exposure; type: functional; conditions: in Hibiscus syriacus; in short: as §1
Plutella xylostella [14] = test: Pesticidal activity against Plutella xylostella (diamondback moth) second-instar larvae grown on cruciferous vegetables leaves leaves as pest mortality at 0.2 mg/L measured 48 hr post compound exposure; type: functional; in short: as §4

| Structure (SMILES) | mortality at 2 µg/mL (Aphis gossypii [1]) [%] | Activity (Tetranychus cinnabarinus [2]) | Activity (Tetranychus cinnabarinus [3]) | LC50 (Tetranychus cinnabarinus [4]) [µg/mL] | mortality at 25 µg/mL (Tetranychus cinnabarinus [5]) [%] | mortality at 100 µg/mL (Tetranychus cinnabarinus [6]) [%] | mortality at 400 µg/mL (Tetranychus cinnabarinus [7]) [%] | mortality at 50 µg/mL (Tetranychus cinnabarinus [8]) [%] | mortality at 200 µg/mL (Tetranychus cinnabarinus [9]) [%] | mortality at 600 µg/mL (Plutella xylostella [10]) [%] | mortality at 600 µg/mL (Tetranychus cinnabarinus [11]) [%] | mortality at 600 µg/mL (Aphis gossypii [12]) [%] | mortality at 200 µg/mL (Aphis gossypii [13]) [%] | mortality at 0.2 µg/mL (Plutella xylostella [14]) [%] |
| --- | --- | --- | --- | --- | --- | --- | --- | --- | --- | --- | --- | --- | --- | --- |
| O=[N+]([O-])/N=C1\NCCN1Cc1ccc(Cl)nc1 [IMIDACLOPRID] | 100 |  |  |  |  |  |  |  |  |  |  |  |  |  |
| Cc1cc(Br)cc(C(=O)NNCc2ccccc2Cl)c1NC(=O)C(C)(C)CCl |  | Active | Active | 51.7 (≈ 106 µM) | 36.5 | 62.6 | 89.6 | 44.9 | 83.6 | 76 | 95.7 | 8.5 |  |  |
| CNC(=O)c1cc(Cl)cc(C)c1NC(=O)c1cc(Br)nn1-c1ncccc1Cl [CHLORANTRANILIPROLE] |  |  |  | 633 (≈ 1310 µM) | 7.4 | 17.2 | 40.7 | 13.2 | 29.9 |  |  |  | 91.3 | 100 |
